Measured values pooled from the literature.
Protocols differ between the studies behind these lines.
SLC6A3: Sodium-dependent dopamine transporter (SLC6A3, Homo sapiens, UniProt Q01959)
DRD3: D(3) dopamine receptor (DRD3, Homo sapiens, UniProt P35462)
USP51: Ubiquitin carboxyl-terminal hydrolase 51 (USP51, Homo sapiens, UniProt Q70EK9)
CA12: Carbonic anhydrase 12 (CA12, Homo sapiens, UniProt O43570)

| SMILES | target | test | system | conditions | inhibition [%] |
| --- | --- | --- | --- | --- | --- |
| Oc1cccc(Nc2nc(-c3ccc(F)cc3F)cs2)c1 | Peroxisome proliferator-activated receptor gamma (PPARG, Homo sapiens, UniProt P37231) | cell-free assay | – | 10 µM | 86.5 |
| Fc1ccc(C(c2ccc(F)cc2)c2nnnn2CCCN2CCC(CCCc3ccccc3)CC2)cc1 | SLC6A3 | transporter uptake, inhibitor | HEK293 | 1 µM | 33.1 |
| FC(F)(F)c1cccc(-c2ccc(CNCCCN3CCOCC3)o2)c1 | DRD3 | enzyme activity, inhibitor | – | 10 µM | 50.7 |
| O=C1CC(c2ccccc2)Oc2ccccc21 (stereo not drawn) | USP51 | enzyme activity, inhibitor | – | 5 µM | 0 |
| O=C1C2CCCN2C(=O)N1CCCCN1CCN(c2cccc(Cl)c2)CC1 (stereo not drawn) | DRD3 | enzyme activity, inhibitor | – | 10 µM | 63.4 |
| C[Se]CC[C@H](N)C(=O)O | USP51 | enzyme activity, inhibitor | – | 5 µM | 34 |
| CCOC(=O)C1CSc2[nH]c(=O)sc2C1c1cn(-c2ccccc2)nc1-c1ccc(Cl)cc1 (stereo not drawn) | CA12 | enzyme activity, inhibitor, absorbance | – | 10 nM | 27.6 |
| Cc1ccc(Nc2nccc(N(C)c3ccc4c(C)n(C)nc4c3)n2)cc1S(N)(=O)=O | Tyrosine-protein kinase Lyn (Lyn, Mus musculus, UniProt P25911) | enzyme activity, inhibitor | – | 0.3 µM | 66 |
| O=C1C2CCCN2C(=O)N1CCCCN1CCN(c2cccc(C(F)(F)F)c2)CC1 (stereo not drawn) | DRD3 | enzyme activity, inhibitor | – | 10 µM | 42.5 |
| Cc1ccc(-c2nn(-c3ccccc3)cc2C2c3sc(=O)[nH]c3SC3C(=O)N(c4ccccc4)C(=O)C32)cc1 (stereo not drawn) | CA12 | enzyme activity, inhibitor, absorbance | – | 1 µM | 56.2 |
| COc1ccc([C@@H]2CC(=O)c3c(O)cc(O[C@@H]4O[C@H](CO[C@@H]5O[C@@H](C)[C@H](O)[C@@H](O)[C@H]5O)[C@@H](O)[C@H](O)[C@H]4O)cc3O2)cc1O | USP51 | enzyme activity, inhibitor | – | 5 µM | 30 |
| CCOC(=O)C1CSc2[nH]c(=O)sc2C1c1cn(-c2ccccc2)nc1-c1ccccc1 (stereo not drawn) | CA12 | enzyme activity, inhibitor, absorbance | – | 10 µM | 72.5 |
| Clc1ccc(C(c2ccccc2)c2nnnn2CCCCN2CCC(CCc3ccccc3)CC2)cc1 (stereo not drawn) | SLC6A3 | transporter uptake, inhibitor | HEK293 | 1 µM | 74.6 |
| O=c1c(-c2ccc(O)cc2)coc2cc(O)ccc12 | USP51 | enzyme activity, inhibitor | – | 5 µM | 10 |
| CCOc1ccc(N2C(=O)CC(NCCc3ccccc3Cl)C2=O)cc1 (stereo not drawn) | DRD3 | enzyme activity, inhibitor | – | 10 µM | 2.43 |
| CN1C(=O)/C(=C2/C(=O)Nc3ccccc32)c2ccccc21 | USP51 | enzyme activity, inhibitor | – | 5 µM | 48 |
| O=C1NC(=S)C(=Cc2cn(-c3ccccc3)nc2-c2ccc(Br)cc2)S1 | CA12 | enzyme activity, inhibitor, absorbance | – | 0.1 µM | 11.1 |
| CC[C@H]1CN2CCc3cc(OC)c(OC)cc3[C@@H]2C[C@@H]1C[C@H]1NCCc2cc(OC)c(OC)cc21 | USP51 | enzyme activity, inhibitor | – | 5 µM | 20 |
| COc1ccc(N2CCN(CC(O)COc3ccc(C(C)=O)cc3OC)CC2)cc1 (stereo not drawn) | DRD3 | enzyme activity, inhibitor | – | 10 µM | 0.2 |
| c1ccc(CCCC2CCN(CCCn3nnnc3C(c3ccccc3)c3ccccc3)CC2)cc1 | SLC6A3 | transporter uptake, inhibitor | HEK293 | 1 µM | 30.4 |
| O=Cc1ccc(O[C@@H]2O[C@H](CO)[C@@H](O)[C@@H](O)[C@H]2O)cc1 | USP51 | enzyme activity, inhibitor | – | 5 µM | 28 |
